One data set has as its system Bacillus subtilis. The data set can be described thus: In vitro antibacterial activity measured as minimum inhibitory concentration was evaluated on Bacillus subtilis ATCC 6633(Bs). In kind it is functional. The settings on record: Bacillus subtilis, ATCC 6633; read-out: MIC. The method, boiled down: (§1)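 Serial 2-fold agar dilution in Mueller Hinton medium, run side by side with reference quinolones. Inoculum 10^5 cfu/mL; compound range 0.007–16 µg/mL.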

In a further data set the test system is Enterobacter cloacae. The data set can be described thus: In vitro antibacterial activity measured as minimum inhibitory concentration, was evaluated on Enterobacter cloacae ATCC 23355 (Ecl). Type of data set: functional. The note with it: Enterobacter cloacae, ATCC 23355; read-out: MIC.
For a further data set, the system named is Klebsiella pneumoniae. Briefly: In vitro antibacterial activity measured as minimum inhibitory concentration was evaluated on klebsiella pneumoniae ATCC 10031 (Kp). Type of data set: functional. The settings on record: Klebsiella pneumoniae, ATCC 10031; read-out: MIC. The method, boiled down: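 Serial 2-fold agar dilution in Mueller Hinton medium, run side by side with reference quinolones.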

In data set [1] the test system is Pseudomonas aeruginosa. The data set can be described thus: In vivo efficacy as ED50 against Pseudomonas aeruginosa HS-116 by oral administration in mice. Type of data set: functional. The settings on record: Pseudomonas aeruginosa, po; read-out: ED50. The method, boiled down:
(§2)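 Mice, 4 groups of 10, infected intraperitoneally with slightly more than the LD100 of the organism. A single oral dose was given immediately after infection, with four doses (one per group) chosen from in vitro activity. Survival was scored after one week. ED50 (total dose, mg/kg, protecting 50%) was interpolated among group survival rates.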

The test system of data set [2] is Staphylococcus aureus. Briefly: In vivo efficacy as ED50 against Staphylococcus aureus HS-93 by oral administration in mice. Type of data set: functional. The settings on record: Staphylococcus aureus, po; read-out: ED50. The essentials:
as §2

In data set [3] the test system is Escherichia coli. Briefly: In vivo efficacy as ED50 against Escherichia coli HM-42 by oral administration in mice. In kind it is functional. The note with it: Escherichia coli, po; read-out: ED50. The essentials: as §2
Data set [4] deals with Staphylococcus aureus. The data set can be described thus: In vitro antibacterial activity measured as minimum inhibitory concentration was evaluated on Staphylococcus aureus ATCC 25178 (Sa). In kind it is functional. The settings on record: Staphylococcus aureus, ATCC 25178; read-out: MIC. The essentials: as §1
In data set [5] the test system is Staphylococcus epidermidis. Briefly: In vitro antibacterial activity measured as minimum inhibitory concentration was evaluated on Staphylococcus epidermidis ATCC 155-1 (Se). Type of data set: functional. The settings on record: Staphylococcus epidermidis, ATCC 155-1; read-out: MIC. The essentials: as §1
In data set [6] the test system is Escherichia coli. Briefly: In vitro antibacterial activity measured as minimum inhibitory concentration, was evaluated on Escherichia coli ATCC 23559(Ec). In kind it is functional. The note with it: Escherichia coli, ATCC 23559; read-out: MIC. The method, boiled down: as §1
The subject of a further data set is Morganella morganii. Briefly: In vitro antibacterial activity measured as minimum inhibitory concentration was evaluated on morganella morganii ATCC 8019 (Mm). The note with it: Morganella morganii, ATCC 8019; read-out: MIC. In kind it is functional. The essentials:
as §1

For data set [7] the following is noted: mouse, in vivo, po, 50 mg/kg.
The subject of the next data set is Bacillus cereus. The data set can be described thus: In vitro antibacterial activity measured as minimum inhibitory concentration was evaluated on Bacillus cereus ATCC 11778 (Bc). Type of data set: functional. The settings on record: Bacillus cereus, ATCC 11778; read-out: MIC. The method, boiled down:
as §1

For another data set, the system named is Proteus vulgaris. Briefly: In vitro antibacterial activity measured as minimum inhibitory concentration was evaluated on proteus vulgaris ATCC 8427 (Pv). Type of data set: functional. The settings on record: Proteus vulgaris, ATCC 8427; read-out: MIC. The essentials:
as §1

The test system of data set [8] is Pseudomonas aeruginosa. The data set can be described thus: In vitro antibacterial activity measured as minimum inhibitory concentration was evaluated on Pseudomonas aeruginosa ATCC 10145 (Pa). In kind it is functional. The note with it: Pseudomonas aeruginosa, ATCC 10145; read-out: MIC. The method, boiled down:
as §1

In another data set the test system is Enterococcus faecalis. The data set can be described thus: In vitro antibacterial activity measured as minimum inhibitory concentration was evaluated on Streptococcus faecalis ATCC 10541 (Sf). The note with it: Enterococcus faecalis, ATCC 10541; read-out: MIC. Type of data set: functional. The essentials:
as §1

≈ marks a conversion by molar mass, not a printed value.

In general, MIC refers to the least concentration at which growth counts as inhibited. Usually ED50 stands for the midpoint of the dose-response relation. One may read the AUC as the area under the concentration-time curve, a measure of exposure. A lower AUC goes with low exposure.

In the case of `C[C@H]1[C@H](N)CN1c1c(F)cc2c(=O)c(C(=O)O)cn(C3CC3)c2c1F` (single isomer, unassigned), the MIC (with Bacillus subtilis; with Enterobacter cloacae; with Klebsiella pneumoniae; in the data set with Staphylococcus aureus [4]; in [5]; with Escherichia coli [6]) was 0.015 µg/mL (≈ 0.0429 µM) throughout. In addition, the minimal inhibitory concentration (MIC) in the data set with Morganella morganii amounted to 0.015 µg/mL (≈ 0.0429 µM). The figures for the ED50 with Pseudomonas aeruginosa [1], in the data set on Staphylococcus aureus [2] and in the data set with Escherichia coli [3] were 18 mg/kg, 3.5 mg/kg and 1 mg/kg, respectively. In addition, in data set [7], the AUC was found to be 21800 ng·h/mL.
As to `C[C@@H]1[C@@H](N)CN1c1nc2c(cc1F)c(=O)c(C(=O)O)cn2C1CC1`, the MIC in the data set on Bacillus cereus worked out at 0.25 µg/mL (≈ 0.752 µM); in the data set on Bacillus subtilis it was 0.06 µg/mL (≈ 0.181 µM); in the data set with Enterobacter cloacae, 0.12 µg/mL (≈ 0.361 µM); with Klebsiella pneumoniae, 0.06 µg/mL (≈ 0.181 µM); with Proteus vulgaris it was 0.5 µg/mL (≈ 1.5 µM); with Pseudomonas aeruginosa [8], 2 µg/mL (≈ 6.02 µM). The MIC was 0.5 µg/mL (≈ 1.5 µM) in the data set with Staphylococcus aureus [4]; 0.25 µg/mL (≈ 0.752 µM) in [5]; 2 µg/mL (≈ 6.02 µM) in the data set with Enterococcus faecalis; 0.12 µg/mL (≈ 0.361 µM) in the data set on Escherichia coli [6]; 0.25 µg/mL (≈ 0.752 µM) with Morganella morganii. In data set [7], this molecule returned an AUC of 22300 ng·h/mL.
Take `C[C@@H]1[C@@H](N)CN1c1cc2c(cc1F)c(=O)c(C(=O)O)cn2-c1ccc(F)cc1F`: the MIC stood at 0.5 µg/mL (≈ 1.24 µM) with Bacillus cereus; 0.25 µg/mL (≈ 0.62 µM) in the data set with Bacillus subtilis; 1 µg/mL (≈ 2.48 µM) in the data set with Enterobacter cloacae; 0.25 µg/mL (≈ 0.62 µM) with Klebsiella pneumoniae; 2 µg/mL (≈ 4.96 µM) in the data set with Proteus vulgaris; 8 µg/mL (≈ 19.8 µM) with Pseudomonas aeruginosa [8]. Also, the minimum inhibitory concentration (MIC) was found to be 0.25 µg/mL (≈ 0.62 µM) in the data set with Staphylococcus aureus [4]; 0.25 µg/mL (≈ 0.62 µM) in [5]; 4 µg/mL (≈ 9.92 µM) with Enterococcus faecalis; 0.5 µg/mL (≈ 1.24 µM) in the data set on Escherichia coli [6]; 1 µg/mL (≈ 2.48 µM) in the data set with Morganella morganii. The median effective dose (ED50) was 90 mg/kg in the data set with Pseudomonas aeruginosa [1], 16.1 mg/kg in the data set on Staphylococcus aureus [2] and 10 mg/kg in the data set with Escherichia coli [3]. The exposure (AUC) in data set [7] is 35900 ng·h/mL.
As to `C[C@@H]1[C@@H](N)CN1c1nc2c(cc1F)c(=O)c(C(=O)O)cn2-c1ccc(F)cc1F`, the MIC in the data set with Bacillus cereus was determined as 0.5 µg/mL (≈ 1.24 µM); in the data set with Bacillus subtilis, 0.25 µg/mL (≈ 0.618 µM); in the data set with Enterobacter cloacae, 1 µg/mL (≈ 2.47 µM); with Klebsiella pneumoniae it was 0.25 µg/mL (≈ 0.618 µM); with Proteus vulgaris, 2 µg/mL (≈ 4.95 µM); with Pseudomonas aeruginosa [8], 8 µg/mL (≈ 19.8 µM). For the same molecule, the minimal inhibitory concentration (MIC) is 0.5 µg/mL (≈ 1.24 µM) with Staphylococcus aureus [4]; 0.5 µg/mL (≈ 1.24 µM) in data set [5]; 4 µg/mL (≈ 9.89 µM) with Enterococcus faecalis; 0.5 µg/mL (≈ 1.24 µM) in the data set with Escherichia coli [6]; 1 µg/mL (≈ 2.47 µM) in the data set on Morganella morganii. Moreover, the results for the 50% effective dose (ED50) in the data set with Pseudomonas aeruginosa [1], in the data set on Staphylococcus aureus [2] and in the data set with Escherichia coli [3] were 400 mg/kg, 8.6 mg/kg and 10.3 mg/kg, respectively. Besides, the exposure (AUC) in data set [7] was 28300 ng·h/mL.
Take `C[C@@H]1[C@@H](N)CN1c1c(F)c(N)c2c(=O)c(C(=O)O)cn(C3CC3)c2c1F`: the minimum inhibitory concentration (MIC) in the data set on Bacillus cereus is 0.015 µg/mL (≈ 0.0412 µM); in the data set with Bacillus subtilis it was 0.015 µg/mL (≈ 0.0412 µM); in the data set with Enterobacter cloacae, 0.015 µg/mL (≈ 0.0412 µM); with Klebsiella pneumoniae, 0.015 µg/mL (≈ 0.0412 µM); in the data set with Proteus vulgaris, 0.06 µg/mL (≈ 0.165 µM); with Pseudomonas aeruginosa [8] it was 0.12 µg/mL (≈ 0.329 µM). Moreover, the MIC in the data set on Staphylococcus aureus [4] is 0.015 µg/mL (≈ 0.0412 µM); in [5], 0.015 µg/mL (≈ 0.0412 µM); with Enterococcus faecalis it was 0.12 µg/mL (≈ 0.329 µM); in the data set with Escherichia coli [6] it was 0.015 µg/mL (≈ 0.0412 µM); in the data set with Morganella morganii, 0.015 µg/mL (≈ 0.0412 µM). Also, the ED50 came out at 96 mg/kg with Pseudomonas aeruginosa [1], 11.4 mg/kg in the data set with Staphylococcus aureus [2] and 4.1 mg/kg in the data set with Escherichia coli [3]. In [7], the AUC is 11400 ng·h/mL.
For the molecule `C[C@H]1[C@H](N)CN1c1c(F)cc2c(=O)c(C(=O)O)cn(C3CC3)c2c1Cl` (single isomer, unassigned), the minimum inhibitory concentration (MIC) with Bacillus cereus, in the data set on Bacillus subtilis, in the data set on Enterobacter cloacae, with Klebsiella pneumoniae, with Proteus vulgaris and in the data set on Staphylococcus aureus [4] was 0.015 µg/mL (≈ 0.041 µM) in each case. The MIC (in [5]; in the data set with Enterococcus faecalis; in the data set on Escherichia coli [6]; in the data set on Morganella morganii) was 0.015 µg/mL (≈ 0.041 µM) in each case. The ED50 in the data set on Pseudomonas aeruginosa [1] was determined as 36 mg/kg; in the data set on Staphylococcus aureus [2], 3.6 mg/kg; with Escherichia coli [3], 2.1 mg/kg. The exposure (AUC) in data set [7] is 5200 ng·h/mL.
Turning to `C[C@H]1[C@H](N)CN1c1cc2c(cc1F)c(=O)c(C(=O)O)cn2C1CC1` (single isomer, unassigned), the MIC in the data set with Bacillus cereus amounted to 0.015 µg/mL (≈ 0.0453 µM); in the data set with Bacillus subtilis, 0.015 µg/mL (≈ 0.0453 µM); with Enterobacter cloacae, 0.015 µg/mL (≈ 0.0453 µM); in the data set with Klebsiella pneumoniae, 0.015 µg/mL (≈ 0.0453 µM); with Pseudomonas aeruginosa [8], 0.12 µg/mL (≈ 0.362 µM); in the data set with Staphylococcus aureus [4] it was 0.06 µg/mL (≈ 0.181 µM). The MIC came to 0.06 µg/mL (≈ 0.181 µM) in [5], 0.12 µg/mL (≈ 0.362 µM) with Enterococcus faecalis, 0.015 µg/mL (≈ 0.0453 µM) in the data set with Escherichia coli [6] and 0.015 µg/mL (≈ 0.0453 µM) with Morganella morganii. In addition, the median effective dose (ED50) with Pseudomonas aeruginosa [1] was 100 mg/kg; with Staphylococcus aureus [2] it was 17 mg/kg; in the data set on Escherichia coli [3], 2.9 mg/kg. Also, the AUC in data set [7] is 4000 ng·h/mL.

Source of the values: ChEMBL document CHEMBL1128288, “7-Azetidinylquinolones as antibacterial agents. 3. Synthesis, properties and structure-activity relationships of the stereoisomers containing a 7-(3-amino-2-methyl-1-azetidinyl) moiety” (J Med Chem, 1995).
